What is called IC50 is the concentration at which inhibition is half-maximal.

The values that follow come from ChEMBL document CHEMBL4680124, “2-Styryl-4-aminoquinazoline derivatives as potent DNA-cleavage, p53-activation and in vivo effective anticancer agents” (Eur J Med Chem, 2020).

Structures are written as SMILES. Bounds are passed on as bounds.

Format in all cases: functional, cell-based
Test [1] relates to DU-145. The experiment in a line: Cytotoxicity against human DU145 cells expressing mutant type p53 assessed as reduction in cell viability preincubated for 48 hrs and measured after 4 hrs by MTT assay. The method in brief: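 MTT assay. Cells grown in DMEM (T24, MGC-803, A549, HL-7702), RPMI-1640 (DU145) or DMEM-F12 (PC-3), each with 10% FBS. Exposed to 1.25–20 µM in medium with 1% DMSO for 48 h, then MTT for 4 h. Formazan dissolved in DMSO and read at 570 nm. Five wells per concentration; means ± SD of independent repeats.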
Background: Formazan colour is commonly taken as a measure of viable cells.

For test [2], the system named is T-24. The experiment in a line: Cytotoxicity against human T-24 cells […] assessed as reduction in cell viability preincubated for 48 hrs and measured after 4 hrs by MTT assay.
In test [3] the test system is PC-3. The experiment in a line: Cytotoxicity against human PC-3 cells assessed as reduction in cell viability preincubated for 48 hrs and measured after 4 hrs by MTT assay.
Test [4] deals with L02. The experiment in a line: Cytotoxicity against human HL-7702 cells expressing wild type p53 assessed as reduction in cell viability preincubated for 48 hrs and measured after 4 hrs by MTT assay.
Test [5] concerns A549. The experiment in a line: Cytotoxicity against human A549 cells expressing wild type p53 assessed as reduction in cell viability preincubated for 48 hrs and measured after 4 hrs by MTT assay.
For test [6], the system named is MGC-803. The experiment in a line: Cytotoxicity against human MGC-803 cells expressing mutant type p53 assessed as reduction in cell viability preincubated for 48 hrs and measured after 4 hrs by MTT assay.

Turning to `CCN(CC)CCCNc1nc(/C=C/c2ccc3c(c2)OCO3)nc2ccc(Cl)cc12`, the IC50 was more than 100 µM in test [1]; 9.74 µM in test [2]; more than 100 µM in test [3]; more than 100 µM in test [4]; more than 100 µM in test [5]; 12.9 µM in test [6].
As for `COc1ccc(/C=C/c2nc(NCCN3CCOCC3)c3cc(Cl)ccc3n2)cc1OC`, the concentration for half-maximal inhibition (IC50) in test [1] was more than 100 µM; in test [2] it was 91.8 µM; in test [3], more than 100 µM; in test [4], more than 100 µM; in test [5] it was more than 100 µM; in test [6] it was more than 100 µM.
Take `CN(C)CCCNc1nc(/C=C/c2ccc3c(c2)OCO3)nc2ccc(Cl)cc12`: the IC50 is more than 100 µM in test [1]; 8.12 µM in test [2]; more than 100 µM in test [3]; more than 100 µM in test [4]; more than 100 µM in test [5]; 17.2 µM in test [6].
As for `COc1ccc(/C=C/c2nc(NCCN3CCCCC3)c3ccccc3n2)cc1OC`, the half-maximal inhibitory concentration (IC50) came out at 71.6 µM in test [1]; 10.5 µM in test [2]; 78.5 µM in test [3]; 19.8 µM in test [4]; 82.7 µM in test [5]; 33.2 µM in test [6].
With `CN(C)CCCNc1nc(/C=C/c2ccc([N+](=O)[O-])cc2)nc2ccccc12`, the IC50 in test [1] is 24.4 µM; in test [2], 9.16 µM; in test [3] it was more than 100 µM; in test [4], 21.4 µM; in test [5], 59.5 µM; in test [6], 15.7 µM.
For `O=[N+]([O-])c1ccc(/C=C/c2nc(NCCN3CCOCC3)c3cc(Cl)ccc3n2)cc1`, the concentration for half-maximal inhibition (IC50) in test [1], in test [2], in test [3], in test [4], in test [5] and in test [6] was more than 100 µM each time.
For the molecule `CN(C)CCNc1nc(/C=C/c2ccc3c(c2)OCO3)nc2ccc(Cl)cc12`, the IC50 in test [1] was more than 100 µM; in test [2], 9.61 µM; in test [3], more than 100 µM; in test [4], more than 100 µM; in test [5], more than 100 µM; in test [6], 9.46 µM.
`CCN(CC)CCCNc1nc(/C=C/c2ccc(OC)c(OC)c2)nc2ccc(Cl)cc12`: the IC50 in test [1] was 5.35 µM; in test [2] it was 3.51 µM; in test [3], 6.25 µM; in test [4], 5.17 µM; in test [5], more than 100 µM; in test [6], 8.42 µM.
Take `CCN(CC)CCNc1nc(/C=C/c2ccc([N+](=O)[O-])cc2)nc2ccc(Cl)cc12`: the IC50 in test [1] was 12.4 µM; in test [2], 11 µM; in test [3], more than 100 µM; in test [4], more than 100 µM; in test [5], more than 100 µM; in test [6], 7.12 µM.
On to `CCN(CC)CCCNc1nc(/C=C/c2ccc(OC)c(OC)c2)nc2ccccc12`, for which the IC50 in test [1], in test [2], in test [3], in test [4], in test [5] and in test [6] was more than 100 µM in each case.
Take `COc1ccc(/C=C/c2nc(NCCN(C(C)C)C(C)C)c3cc(Cl)ccc3n2)cc1OC`: the IC50 in test [1] was more than 100 µM; in test [2], 14.8 µM; in test [3], more than 100 µM; in test [4] it was more than 100 µM; in test [5], more than 100 µM; in test [6], 15.6 µM.
Take `CCN(CC)CCNc1nc(/C=C/c2ccc3c(c2)OCO3)nc2ccccc12`: the IC50 in test [1] was 16.3 µM; in test [2], 8.68 µM; in test [3] it was 33.9 µM; in test [4], 20.7 µM; in test [5], 46.9 µM; in test [6], 9.88 µM.
Regarding `COc1ccc(/C=C/c2nc(NCCN3CCOCC3)c3ccccc3n2)cc1OC`, the IC50 in test [1], in test [2], in test [3], in test [4], in test [5] and in test [6] was more than 100 µM throughout.
As for `CCN(CC)CCCNc1nc(/C=C/c2ccc([N+](=O)[O-])cc2)nc2ccccc12`, the IC50 in test [1] was 12.3 µM; in test [2], 5.42 µM; in test [3], 15.4 µM; in test [4], 5.3 µM; in test [5], more than 100 µM; in test [6], 8.25 µM.
For the molecule `CN(C)CCNc1nc(/C=C/c2ccc([N+](=O)[O-])cc2)nc2ccc(Cl)cc12`, the IC50 was 6.76 µM in test [1]; 6.97 µM in test [2]; 8.02 µM in test [3]; 71.3 µM in test [4]; more than 100 µM in test [5]; 4.68 µM in test [6].
On to `Clc1ccc2nc(/C=C/c3ccc4c(c3)OCO4)nc(NCCN3CCOCC3)c2c1`, for which the IC50 in test [1] is more than 100 µM; in test [2], 38.3 µM; in test [3], more than 100 µM; in test [4], more than 100 µM; in test [5], more than 100 µM; in test [6], more than 100 µM.
As to `CCN(CC)CCNc1nc(/C=C/c2ccc([N+](=O)[O-])cc2)nc2ccccc12`, the IC50 in test [1] was more than 100 µM; in test [2] it was more than 100 µM; in test [3], more than 100 µM; in test [4] it was 44.5 µM; in test [5], more than 100 µM; in test [6], more than 100 µM.
Take `CCN(CC)CCCNc1nc(/C=C/c2ccc3c(c2)OCO3)nc2ccccc12`: the IC50 in test [1], in test [2], in test [3], in test [4], in test [5] and in test [6] was more than 100 µM throughout.
For the molecule `COc1ccc(/C=C/c2nc(NCCN(C)C)c3ccccc3n2)cc1OC`, the IC50 in test [1], in test [2], in test [3], in test [4], in test [5] and in test [6] was more than 100 µM in each case.
`CCN(CC)CCNc1nc(/C=C/c2ccc(OC)c(OC)c2)nc2ccc(Cl)cc12`: the IC50 in test [1] is more than 100 µM; in test [2] it was 12.2 µM; in test [3], more than 100 µM; in test [4], 91.2 µM; in test [5], more than 100 µM; in test [6] it was 16.8 µM.
Take `COc1ccc(/C=C/c2nc(NCCCCN)c3ccccc3n2)cc1OC`: the IC50 is more than 100 µM in test [1]; 30.9 µM in test [2]; more than 100 µM in test [3]; more than 100 µM in test [4]; more than 100 µM in test [5]; 70.5 µM in test [6].
Take `C(=C\c1nc(NCCN2CCCCC2)c2ccccc2n1)/c1ccc2c(c1)OCO2`: the IC50 turned out to be 8.53 µM in test [1]; 6.38 µM in test [2]; 12.2 µM in test [3]; 9.91 µM in test [4]; 39.6 µM in test [5]; 10.7 µM in test [6].
Take `CCN(CC)CCNc1nc(/C=C/c2ccc(OC)c(OC)c2)nc2ccccc12`: the IC50 in test [1] is 31.4 µM; in test [2], 30.2 µM; in test [3], 50.3 µM; in test [4], more than 100 µM; in test [5], more than 100 µM; in test [6], more than 100 µM.
With `COc1ccc(/C=C/c2nc(NCCCN(C)C)c3cc(Cl)ccc3n2)cc1OC`, the IC50 in test [1], in test [2], in test [3], in test [4], in test [5] and in test [6] was more than 100 µM throughout.
`Clc1ccc2nc(/C=C/c3ccc4c(c3)OCO4)nc(NCCN3CCCCC3)c2c1`: the IC50 in test [1] is more than 100 µM; in test [2] it was 9.22 µM; in test [3] it was more than 100 µM; in test [4] it was more than 100 µM; in test [5], more than 100 µM; in test [6], 14.7 µM.
Regarding `C(=C\c1nc(NCCN2CCOCC2)c2ccccc2n1)/c1ccc2c(c1)OCO2`, the IC50 in test [1], in test [2], in test [3], in test [4], in test [5] and in test [6] was more than 100 µM each time.
In the case of `COc1ccc(/C=C/c2nc(NCCN(C(C)C)C(C)C)c3ccccc3n2)cc1OC`, the IC50 in test [1] is 15 µM; in test [2], 6.5 µM; in test [3] it was 20.3 µM; in test [4], more than 100 µM; in test [5] it was 38.8 µM; in test [6], 15.5 µM.
For the molecule `CCN(CC)CCNc1nc(/C=C/c2ccc3c(c2)OCO3)nc2ccc(Cl)cc12`, the IC50 in test [1] was 7.56 µM; in test [2] it was 8.17 µM; in test [3], 14.2 µM; in test [4], 15.9 µM; in test [5], more than 100 µM; in test [6], 11.1 µM.
Turning to `CC(C)N(CCNc1nc(/C=C/c2ccc3c(c2)OCO3)nc2ccc(Cl)cc12)C(C)C`, the IC50 in test [1] was 8.78 µM; in test [2], 7.46 µM; in test [3], 10.6 µM; in test [4], more than 100 µM; in test [5], more than 100 µM; in test [6], 8.57 µM.
As to `NCCCCNc1nc(/C=C/c2ccc3c(c2)OCO3)nc2ccccc12`, the IC50 in test [1] is more than 100 µM; in test [2] it was 41.2 µM; in test [3], more than 100 µM; in test [4], more than 100 µM; in test [5] it was more than 100 µM; in test [6], 24.6 µM.
Consider `COc1ccc(/C=C/c2nc(NCCCCN)c3cc(Cl)ccc3n2)cc1OC`, for which the IC50 was 20 µM in test [1]; 7.82 µM in test [2]; more than 100 µM in test [3]; more than 100 µM in test [4]; 50.5 µM in test [5]; 14.1 µM in test [6].
